Assay results published in ChEMBL document CHEMBL3351692, “Discovery and optimization of 1,3,5-trisubstituted pyrazolines as potent and highly selective allosteric inhibitors of protein kinase C-ζ” (J Med Chem, 2014).

How the values were obtained:
[1] = test system: RAW264.7; experiment: Cytotoxicity against mouse RAW264.7 cells assessed as living cells at 7.5 uM by MTT assay; format: cell-based; details: raw264.7, 7.5 µM
Procedure, shortened: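 RAW 264.7 macrophages: MTT viability assay run in parallel with each nitrite (Griess) experiment, same cell line and same compound treatment conditions.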

[2] = target: T1, Protein kinase C zeta type (Homo sapiens, UniProt Q05513); experiment: Inhibition of human PKCzeta assessed as phosphorylation reaction after 4 mins incubation by cell-free assay
T1 sequence (Q05513 whole entry): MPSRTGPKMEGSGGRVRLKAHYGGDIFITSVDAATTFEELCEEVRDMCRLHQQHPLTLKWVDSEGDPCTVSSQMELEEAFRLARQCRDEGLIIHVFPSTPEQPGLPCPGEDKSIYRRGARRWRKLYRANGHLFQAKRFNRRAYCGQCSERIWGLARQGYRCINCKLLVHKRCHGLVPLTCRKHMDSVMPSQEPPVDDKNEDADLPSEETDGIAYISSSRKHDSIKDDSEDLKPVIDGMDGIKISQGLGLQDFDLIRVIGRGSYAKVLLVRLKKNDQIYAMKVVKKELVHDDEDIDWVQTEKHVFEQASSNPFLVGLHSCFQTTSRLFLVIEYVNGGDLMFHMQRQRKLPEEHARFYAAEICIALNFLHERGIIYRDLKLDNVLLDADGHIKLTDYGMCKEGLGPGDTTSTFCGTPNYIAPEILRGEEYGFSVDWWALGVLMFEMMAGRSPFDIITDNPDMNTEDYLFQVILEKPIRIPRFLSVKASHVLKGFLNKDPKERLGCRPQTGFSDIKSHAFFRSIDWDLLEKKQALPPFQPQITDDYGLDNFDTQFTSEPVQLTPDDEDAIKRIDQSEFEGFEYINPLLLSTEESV

[3] = target: T1, Protein kinase C zeta type; experiment: Inhibition of PKCzeta in human U937 cells assessed as inhibition of TNFalpha-induced NF-kappaB activation by reporter gene assay; format: cell-based, U-937
[4] = target: T2, Protein kinase C iota type (Homo sapiens) (UniProt P41743); experiment: Inhibition of PKCiota (unknown origin) at 20 uM
T2 sequence (whole entry): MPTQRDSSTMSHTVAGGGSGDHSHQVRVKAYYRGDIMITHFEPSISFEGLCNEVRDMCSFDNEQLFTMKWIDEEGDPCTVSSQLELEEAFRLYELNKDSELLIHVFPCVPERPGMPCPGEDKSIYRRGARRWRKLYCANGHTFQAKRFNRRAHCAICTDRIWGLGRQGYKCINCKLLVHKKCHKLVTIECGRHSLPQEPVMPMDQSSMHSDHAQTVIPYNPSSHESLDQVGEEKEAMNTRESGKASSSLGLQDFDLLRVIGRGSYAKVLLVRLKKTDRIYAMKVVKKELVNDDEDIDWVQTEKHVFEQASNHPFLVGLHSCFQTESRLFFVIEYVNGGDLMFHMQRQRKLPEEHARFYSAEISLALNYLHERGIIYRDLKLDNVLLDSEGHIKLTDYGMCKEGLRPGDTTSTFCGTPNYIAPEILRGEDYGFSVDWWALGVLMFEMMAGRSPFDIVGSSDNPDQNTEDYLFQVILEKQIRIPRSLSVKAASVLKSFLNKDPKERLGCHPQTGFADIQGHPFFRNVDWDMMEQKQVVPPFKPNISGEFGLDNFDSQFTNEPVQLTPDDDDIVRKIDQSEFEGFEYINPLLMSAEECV
Procedure, shortened: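 Cell-free radiometric kinase assay with purified recombinant PKCι under conditions similar to the PKCζ assay. Reaction mixtures preincubated 4 min at 37 °C, then phosphorylation started with γ32P-ATP/Mg2+. Mean of at least two experiments.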

[5] = target: T3, Nitric oxide synthase, inducible (Mus musculus) (UniProt P29477); experiment: Inhibition of iNOS induction in mouse RAW264.7 cells assessed as NO production at 7.5 uM; format: cell-based
T3 sequence (whole entry): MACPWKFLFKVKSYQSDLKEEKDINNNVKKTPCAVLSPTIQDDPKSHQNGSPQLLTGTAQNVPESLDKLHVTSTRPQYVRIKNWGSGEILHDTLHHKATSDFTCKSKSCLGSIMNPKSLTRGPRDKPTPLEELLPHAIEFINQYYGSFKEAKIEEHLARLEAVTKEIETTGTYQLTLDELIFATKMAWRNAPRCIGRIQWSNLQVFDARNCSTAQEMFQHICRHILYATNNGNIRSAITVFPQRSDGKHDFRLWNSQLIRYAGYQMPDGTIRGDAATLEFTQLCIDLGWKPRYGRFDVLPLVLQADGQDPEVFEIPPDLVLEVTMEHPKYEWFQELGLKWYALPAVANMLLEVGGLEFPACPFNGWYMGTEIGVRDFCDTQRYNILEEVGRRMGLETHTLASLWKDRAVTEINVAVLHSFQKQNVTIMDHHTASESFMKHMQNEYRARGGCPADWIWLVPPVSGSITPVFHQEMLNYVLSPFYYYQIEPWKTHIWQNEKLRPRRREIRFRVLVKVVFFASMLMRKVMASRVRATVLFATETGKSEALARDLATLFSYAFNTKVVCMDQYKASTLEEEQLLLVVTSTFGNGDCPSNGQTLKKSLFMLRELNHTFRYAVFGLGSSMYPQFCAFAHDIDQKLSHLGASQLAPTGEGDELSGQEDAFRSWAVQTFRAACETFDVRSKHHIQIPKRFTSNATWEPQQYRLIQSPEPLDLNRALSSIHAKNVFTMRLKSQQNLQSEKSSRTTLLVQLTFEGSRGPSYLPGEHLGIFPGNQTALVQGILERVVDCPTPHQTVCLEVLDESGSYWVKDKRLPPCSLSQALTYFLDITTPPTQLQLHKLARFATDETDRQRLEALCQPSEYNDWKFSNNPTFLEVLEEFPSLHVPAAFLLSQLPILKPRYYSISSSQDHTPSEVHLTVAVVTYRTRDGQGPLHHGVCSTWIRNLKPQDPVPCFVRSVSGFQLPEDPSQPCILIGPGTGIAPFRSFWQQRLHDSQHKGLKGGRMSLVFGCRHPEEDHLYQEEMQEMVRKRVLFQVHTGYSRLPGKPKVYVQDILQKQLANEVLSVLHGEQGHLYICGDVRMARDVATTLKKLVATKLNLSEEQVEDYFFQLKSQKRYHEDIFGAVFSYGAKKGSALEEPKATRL
Procedure, shortened: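 RAW 264.7 cells seeded at 8 × 10⁴ per well in DMEM/10% FBS and grown 2 days. Then exposed to LPS with compound or DMSO for 20 h. Supernatant nitrite measured by Griess reaction (sulfanilamide/NED) at 550 nm minus 620 nm background, quantified against a sodium nitrite standard curve. At least four experiments in triplicate.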

| IC50 [2] | IC50 [3] | inhibition [4] | inhibition [5] | SMILES | Activity [1] |
| --- | --- | --- | --- | --- | --- |
| – | – | – | – | CC(C)(C)C1=NN(c2c(Cl)cccc2Cl)C(c2ccc(O)cc2)C1 (stereo not given) | Non-toxic |
| 2.7 µM | 2.7 µM | 17% | – | CC(C)(C)C1=NN(c2cccc(C(F)(F)F)c2)C(c2ccc(O)cc2)C1 (stereo not given) | Non-toxic |
| 11.1 µM | 2.5 µM | 45.2% | – | Oc1ccccc1C1=NN(c2cccc(Cl)c2)C(c2cc(F)c(O)c(F)c2)C1 (stereo not given) | Non-toxic |
| – | – | – | – | Oc1ccc(C2CC(c3cccs3)=NN2c2ccc(Cl)cc2)cc1 (stereo not given) | Non-toxic |
| – | – | – | – | Cc1ccc(N2N=C(C(C)(C)C)CC2c2ccc(O)cc2)cc1 (stereo not given) | Non-toxic |
| – | – | – | – | CCOc1ccccc1C1=NN(c2ccc(Cl)cc2)C(c2ccc(O)cc2)C1 (stereo not given) | Non-toxic |
| 5.2 µM | – | 43.5% | – | CC(C)(C)C1=NN(c2cccc(Cl)c2)C(c2ccc(O)cc2)C1 (stereo not given) | Non-toxic |
| 3.5 µM | – | 31.6% | – | Oc1ccc(C2CC(c3ccccc3)=NN2c2ccc(Cl)cc2)cc1 (stereo not given) | Non-toxic |
| 5.3 µM | 2 µM | 17.4% | – | CC(C)(C)C1=NN(c2ccc(Cl)cc2)C(c2cccc(O)c2)C1 (stereo not given) | Non-toxic |
| – | – | – | – | Cc1ccc(N2N=C(C(C)(C)C)CC2c2ccc(O)cc2)c(C)c1 (stereo not given) | Non-toxic |
| 6.2 µM | – | 24.1% | – | Oc1ccc(C2CC(c3ccccn3)=NN2c2cccc(Cl)c2)cc1 (stereo not given) | Non-toxic |
| – | – | – | – | COc1ccccc1C1=NN(c2ccc(Cl)cc2)C(c2ccc(O)cc2)C1 (stereo not given) | Non-toxic |
| – | – | – | – | CC(C)(C)C1=NN(c2ccc(Cl)cc2Cl)C(c2ccc(O)cc2)C1 (stereo not given) | Non-toxic |
| 8.8 µM | – | – | – | CC(C)(C)C1=NN(c2ccc(C(F)(F)F)cc2)C(c2ccc(O)cc2)C1 (stereo not given) | Non-toxic |
| – | – | – | 32% | CC(C)(C)C1=NN(c2ccccc2)C(c2ccc(O)cc2)C1 (stereo not given) | Non-toxic |
| 2.1 µM | – | 45.5% | – | Oc1ccc(C2CC(c3ccccc3)=NN2c2cccc(Cl)c2)cc1 (stereo not given) | Non-toxic |
| – | – | – | – | Oc1ccc(C2CC(c3ccccc3Cl)=NN2c2ccc(Cl)cc2)cc1 (stereo not given) | Non-toxic |
| 2.2 µM | – | 19.3% | – | CC(C)(C)C1=NN(c2cccc(F)c2)C(c2ccc(O)cc2)C1 (stereo not given) | Non-toxic |
| – | – | – | – | CC(C)c1ccc(N2N=C(C(C)(C)C)CC2c2ccc(O)cc2)cc1 (stereo not given) | Non-toxic |
| – | – | – | – | CC(C)(C)C1=NN(c2ccc(C(=O)O)cc2)C(c2ccc(O)cc2)C1 (stereo not given) | Non-toxic |
| 3.8 µM | 3.7 µM | 29.7% | – | CC(C)(C)C1=NN(c2ccc(Cl)cc2)C(c2ccc(O)c(F)c2)C1 (stereo not given) | Non-toxic |

| IC50 [2] | IC50 [3] | inhibition [4] | inhibition [5] | SMILES | Activity [1] |
| --- | --- | --- | --- | --- | --- |
| – | – | 23.7% | – | CC(C)(C)C1=NN(c2ccc(F)c(F)c2)C(c2ccc(O)cc2)C1 (stereo not given) | Non-toxic |
| 2.9 µM | – | 25.2% | – | Oc1ccc(C2CC(c3ccccc3O)=NN2c2cccc(Cl)c2)cc1F (stereo not given) | Non-toxic |
| – | – | – | – | CC(C)(C)C1=NN(c2ccc(Cl)cc2)C(c2ccc(C#N)cc2)C1 (stereo not given) | Non-toxic |
| < 0.1 µM | 1.1 µM | – | – | Oc1ccc(C2=NN(c3cccc(Cl)c3)C(c3ccc(O)c(F)c3)C2)c(O)c1 (stereo not given) | Non-toxic |
| – | – | 20.3% | – | Oc1ccc(C2CC(c3ccc[nH]3)=NN2c2cccc(Cl)c2)cc1 (stereo not given) | Non-toxic |
| – | – | – | – | CC(C)(C)C1=NN(c2ccccc2F)C(c2ccc(O)cc2)C1 (stereo not given) | Non-toxic |
| – | – | 23.1% | – | CC1C(c2ccccc2O)=NN(c2cccc(Cl)c2)C1c1ccc(O)c(F)c1 (stereo not given) | Non-toxic |
| 0.9 µM | 1.9 µM | 31.6% | – | CC(C)(C)C1=NN(c2ccc(F)c(Cl)c2)C(c2ccc(O)cc2)C1 (stereo not given) | Non-toxic |
| 5.4 µM | – | 38.7% | – | Nc1ccc(C2=NN(c3ccc(Cl)cc3)C(c3ccc(O)cc3)C2)cc1 (stereo not given) | Non-toxic |
| – | – | – | – | CC(C)(C)C1=NN(c2ccc(O)cc2)C(c2ccc(Cl)cc2)C1 (stereo not given) | Non-toxic |
| 9.4 µM | – | – | – | CC(C)(C)C1=NN(c2ccc(F)cc2)C(c2ccc(O)cc2)C1 (stereo not given) | Non-toxic |
| 6.6 µM | 1.4 µM | 39.2% | – | Oc1ccccc1C1=NN(c2cccc(Cl)c2)C(c2ccc(O)c(F)c2F)C1 (stereo not given) | Non-toxic |
| 0.7 µM | 3.1 µM | 7.8% | – | CC(C)(C)C1=NN(c2ccc(F)c(F)c2F)C(c2ccc(O)cc2)C1 (stereo not given) | Non-toxic |
| – | – | – | – | CC(C)(C)C1=NN(c2ccc(O)cc2)C(c2ccc(O)cc2)C1 (stereo not given) | Non-toxic |
| < 0.1 µM | – | 44.1% | – | Oc1ccc(C2CC(c3ccccc3O)=NN2c2ccc(Cl)cc2)cc1O (stereo not given) | Non-toxic |
| – | – | 13.9% | – | Cc1cccc(N2N=C(C(C)(C)C)CC2c2ccc(O)cc2)c1 (stereo not given) | Non-toxic |
| – | – | – | 97% | COc1cc(/C=C/C(=O)CC(=O)/C=C/c2ccc(O)c(OC)c2)ccc1O [CURCUMIN] | Non-toxic |
| – | – | – | 26% | CC(C)(C)C1=NN(c2ccccc2Cl)C(c2ccc(O)cc2)C1 (stereo not given) | Non-toxic |
| – | – | – | – | CC(C)(C)C1=NN(c2ccc(F)cc2F)C(c2ccc(O)cc2)C1 (stereo not given) | Non-toxic |
| 0.4 µM | 2.9 µM | 45.9% | 69% | Oc1ccc(C2CC(c3cccs3)=NN2c2ccc(C(F)(F)F)cc2)cc1 (stereo not given) | Non-toxic |
| 11.4 µM | – | – | – | CC(C)(C)C1=NN(c2ccc(Br)cc2)C(c2ccc(O)cc2)C1 (stereo not given) | Non-toxic |
